Source: ChEMBL document CHEMBL4765386, “Discovery of tertiary amide derivatives incorporating benzothiazole moiety as anti-gastric cancer agents in vitro via inhibiting tubulin polymerization and activating the Hippo signaling pathway” (Eur J Med Chem, 2020)
Activity calls are given as the source filed them. The rule behind the calls is not given here.

Key:
[1] = Antiproliferative activity against human SGC-7901 cells assessed as reduction in cell viability at 60 nmol/L incubated for 48 hrs by MTT assay relative to control; type: functional; settings: SGC-7901, 48 h
Outline: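 MTT viability in gastric cell lines grown in RPMI-1640 with 10% FBS at 37 °C, 5% CO2. Compound at 20, 40 and 60 nM for 48 h, starting 24 h after seeding 5,000 cells per well. MTT for 4 h, formazan dissolved in DMSO, absorbance at 490 nm. Inhibition expressed relative to control.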

[2] = tested on: SGC-7901; test: Induction of apoptosis in human SGC-7901 cells assessed as upregulation of t-Bid at 20 to 60 nM incubated for 48 hrs by Western blot analysis; type: functional, cell-based; settings: dose 20-60 nM
Outline: (§1)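 Cells grown in RPMI-1640 with 10% FBS, penicillin/streptomycin at 37 °C, 5% CO2. Exposure to 20, 40 or 60 nM for 48 h alongside DMSO control. Lysates denatured, resolved by SDS-PAGE, transferred to PVDF, blocked, then probed with primary and secondary antibodies.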

[3] = tested on: MGC-803; test: Activation of Hippo signaling pathway in human […] cells assessed as increase in MST1/2 phosphorylation at 20 to 60 nM incubated for 48 hrs by Western blot analysis; type: cell-based; settings: filed as activator, dose 20-60 nM
Outline: (§2)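 Western blot on gastric cancer cells exposed to compound or DMSO at 20, 40 and 60 nM for 48 h. Cells were lysed, then the denatured lysates were separated by SDS-PAGE and transferred to PVDF. Membranes were blocked and probed with primary and then secondary antibodies. Hippo pathway proteins were detected.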

[4] = tested on: MGC-803; test: Induction of apoptosis in human MGC-803 cells assessed as fragmentation of cells at 20 to 60 nM; type: functional, cell-based; settings: dose 20-60 nM
[5] = tested on: SGC-7901; test: Induction of apoptosis in human SGC-7901 cells assessed as fragmentation of cells at 20 to 60 nM; type: functional, cell-based; settings: dose 20-60 nM
Outline: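 Gastric cancer cells in RPMI-1640/10% FBS at 37 °C, 5% CO2, exposed to 20, 40 and 60 nM for 48 h; nuclear morphology (condensation, fragmentation) inspected after staining.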

[6] = tested on: SGC-7901; test: Cytotoxicity against human SGC-7901 cells harboring SiYAP assessed as increase in cell viability at 20 to 60 nM incubated for 48 hrs by MTT assay; type: cell-based; settings: sgc-7901, 48 h, 0.06 µM, dose 20-60 nM
[7] = tested on: SGC-7901; test: Induction of apoptosis in human SGC-7901 cells assessed as early apoptotic cells at 60 nM incubated for 48 hrs by annexin V-FITC and PI staining based flow cytometry analysis (reference value: 1.4 %); type: functional
[8] = tested on: SGC-7901; test: Activation of Hippo signaling pathway in human SGC-7901 cells assessed as decrease in Bcl-2 expression incubated for 48 hrs by Western blot analysis; type: cell-based; settings: filed as activator, dose 20-60 nM; outline: as §2
[9] = tested on: SGC-7901; test: Activation of Hippo signaling pathway in human SGC-7901 cells assessed as increase in LATS phosphorylation at 20 to 60 nM incubated for 48 hrs by Western blot analysis; type: cell-based; settings: filed as activator, dose 20-60 nM; outline: as §2
[10] = tested on: MGC-803; test: Induction of apoptosis in human MGC-803 cells assessed as increase in PARP cleavage at 20 to 60 nM incubated for 48 hrs by Western blot analysis; type: functional, cell-based; settings: dose 20-60 nM
Outline: (§3)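 Western blot on MGC-803 and SGC-7901 cells given 20, 40 and 60 nM compound or DMSO for 48 h. Denatured lysates were run on SDS-PAGE and transferred to PVDF, then probed with primary and secondary antibodies to detect apoptosis-related proteins.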

[11] = tested on: SGC-7901; test: Induction of apoptosis in human SGC-7901 cells assessed as early apoptotic cells at 20 nM incubated for 48 hrs by annexin V-FITC and PI staining based flow cytometry analysis (reference value: 1.4 %); type: functional
[12] = tested on: SGC-7901; test: Induction of apoptosis in human SGC-7901 cells assessed as upregulation of DR5 at 20 to 60 nM incubated for 48 hrs by Western blot analysis; type: functional, cell-based; settings: dose 20-60 nM; outline: as §1
[13] = tested on: SGC-7901; test: Activation of Hippo signaling pathway in human SGC-7901 cells assessed as increase in MST1/2 phosphorylation at 20 to 60 nM incubated for 48 hrs by Western blot analysis; type: cell-based; settings: filed as activator, dose 20-60 nM; outline: as §2
[14] = tested on: MGC-803; test: Induction of apoptosis in human MGC-803 cells assessed as downregulation of Mcl-1 at 20 to 60 nM incubated for 48 hrs by Western blot analysis; type: functional, cell-based; settings: dose 20-60 nM; outline: as §3
[15] = tested on: MGC-803; test: Induction of apoptosis in human MGC-803 cells assessed as early apoptotic cells at 60 nM incubated for 48 hrs by annexin V-FITC and PI staining based flow cytometry analysis (reference value: 2.9 %); type: functional
[16] = tested on: MGC-803; test: Induction of apoptosis in human MGC-803 cells assessed as downregulation of Bcl-xl at 20 to 60 nM incubated for 48 hrs by Western blot analysis; type: functional, cell-based; settings: dose 20-60 nM; outline: as §3
[17] = tested on: SGC-7901; test: Antiproliferative activity against human SGC-7901 cells assessed as reduction in cell viability incubated for 48 hrs by MTT assay; type: functional, cell-based; settings: SGC-7901, 48 h
Outline: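 MTT assay. 5,000 cells per well in RPMI-1640 with 10% FBS and penicillin/streptomycin at 37 °C, 5% CO2. Compound added 24 h after seeding and left for 48 h. MTT was then added for 4 h at 37 °C, formazan dissolved in DMSO and absorbance read at 490 nm. IC50 calculated from three independent experiments.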

[18] = tested on: MGC-803; test: Cytotoxicity against human MGC-803 cells harboring SiYAP assessed as increase in cell viability at 20 to 60 nM incubated for 48 hrs by MTT assay; type: cell-based; settings: mgc-803, 48 h, 0.06 µM, dose 20-60 nM
[19] = tested on: MGC-803; test: Induction of apoptosis in human MGC-803 cells assessed as late apoptotic cells at 40 nM incubated for 48 hrs by annexin V-FITC and PI staining based flow cytometry analysis (reference value: 4.1 %); type: functional
[20] = tested on: MGC-803; test: Inhibition of tubulin polymerization in human MGC-803 cells assessed as decrease in microtubule formation at 20 to 60 nmol/L by DAPI staining based microscopic analysis; type: cell-based; settings: dose 20-60 nmol/L
Outline: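 Cells cultured in RPMI-1640 with 10% FBS at 37 °C, 5% CO2, treated 48 h with 20, 40 and 60 nM; stained for β-tubulin (green) and nuclei (blue) and examined by microscopy.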

[21] = tested on: MGC-803; test: Induction of apoptosis in human MGC-803 cells assessed as increase in caspase-9 cleavage at 20 to 60 nM incubated for 48 hrs by Western blot analysis; type: functional, cell-based; settings: dose 20-60 nM; outline: as §3
[22] = tested on: MGC-803; test: Induction of apoptosis in human MGC-803 cells assessed as upregulation of FADD at 20 to 60 nM incubated for 48 hrs by Western blot analysis; type: functional, cell-based; settings: dose 20-60 nM; outline: as §3
[23] = tested on: SGC-7901; test: Displacement of EBI from beta-tubulin in human SGC-7901 cells assessed as reduction in tubulin adduct formation incubated for 2 hrs followed by EBI addition and measured after 2 hrs by Western blot analysis; type: cell-based; settings: dose 0.25-2.5 µM, time 4.0 hrs
Outline: (§4)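 EBI competition assay. […] EBI was then added at […] as printed for another 2 h. Harvested cells were immunoblotted with anti-β-tubulin antibody to detect β-tubulin and the alkylated β-tubulin adduct.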

[24] = tested on: MGC-803; test: Displacement of EBI from beta-tubulin in human MGC-803 cells assessed as reduction in tubulin adduct formation incubated for 2 hrs followed by EBI addition and measured after 2 hrs by Western blot analysis; type: cell-based; settings: dose 0.25-2.5 µM, time 4.0 hrs; outline: as §4
[25] = tested on: SGC-7901; test: Induction of apoptosis in human SGC-7901 cells assessed as increase in PARP cleavage at 20 to 60 nM incubated for 48 hrs by Western blot analysis; type: functional, cell-based; settings: dose 20-60 nM; outline: as §1

COc1ccc(CN(C(=O)CSc2nc3ccccc3s2)c2cc(OC)c(OC)c(OC)c2)cc1O
inhibition at 0.06 µM [1]: 63% | Activity [2]: Active | Activity [3]: Active | Activity [4]: Active | Activity [5]: Active | Activity [6]: Non-Toxic | Activity [7]: 19.1% | Activity [8]: Dose-dependent effect | Activity [9]: Active | Activity [10]: Active | Activity [11]: 4.2% | Activity [12]: Active | Activity [13]: Active | Activity [14]: Active | Activity [15]: 43% | Activity [16]: Active | IC50 [17]: 49 nM | Activity [18]: Non-Toxic | Activity [19]: 10.1% | Activity [20]: Active | Activity [21]: Active | Activity [22]: Active | inhibition [23]: Dose-dependent effect | inhibition [24]: Dose-dependent effect | Activity [25]: Active
